From ChEMBL document CHEMBL3091364, “Benzyloxybenzylammonium chlorides: Simple amine salts that display anticonvulsant activity” (Bioorg Med Chem, 2013)

Assays:
[1] = biological target: Histamine H1 receptor (Homo sapiens) (UniProt P35367); assay: Inhibition of histamine H1 receptor (unknown origin) at 10 uM relative to control
[2] = biological target: D(1B) dopamine receptor (Homo sapiens) (UniProt P21918); assay: Inhibition of dopaminergic D5 receptor (unknown origin) at 10 uM relative to control
Sequence of D(1B) dopamine receptor (Homo sapiens) (P21918 whole entry): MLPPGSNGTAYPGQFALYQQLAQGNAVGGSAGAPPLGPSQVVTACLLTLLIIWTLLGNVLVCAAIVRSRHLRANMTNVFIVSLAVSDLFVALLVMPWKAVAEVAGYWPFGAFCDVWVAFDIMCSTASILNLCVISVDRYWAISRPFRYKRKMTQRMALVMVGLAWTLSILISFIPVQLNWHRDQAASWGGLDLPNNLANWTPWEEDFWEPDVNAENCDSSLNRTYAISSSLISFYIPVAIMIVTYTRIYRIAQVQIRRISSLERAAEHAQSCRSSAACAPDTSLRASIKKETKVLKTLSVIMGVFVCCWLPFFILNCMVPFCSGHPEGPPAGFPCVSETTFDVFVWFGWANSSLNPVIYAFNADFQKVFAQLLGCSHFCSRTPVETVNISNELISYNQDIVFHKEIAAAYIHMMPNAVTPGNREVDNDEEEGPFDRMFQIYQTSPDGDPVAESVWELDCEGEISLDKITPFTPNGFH

[3] = biological target: Mu-type opioid receptor (Homo sapiens) (UniProt P35372); assay: Inhibition of mu opioid receptor (unknown origin) at 10 uM relative to control
Sequence of Mu-type opioid receptor (Homo sapiens) (P35372 whole entry): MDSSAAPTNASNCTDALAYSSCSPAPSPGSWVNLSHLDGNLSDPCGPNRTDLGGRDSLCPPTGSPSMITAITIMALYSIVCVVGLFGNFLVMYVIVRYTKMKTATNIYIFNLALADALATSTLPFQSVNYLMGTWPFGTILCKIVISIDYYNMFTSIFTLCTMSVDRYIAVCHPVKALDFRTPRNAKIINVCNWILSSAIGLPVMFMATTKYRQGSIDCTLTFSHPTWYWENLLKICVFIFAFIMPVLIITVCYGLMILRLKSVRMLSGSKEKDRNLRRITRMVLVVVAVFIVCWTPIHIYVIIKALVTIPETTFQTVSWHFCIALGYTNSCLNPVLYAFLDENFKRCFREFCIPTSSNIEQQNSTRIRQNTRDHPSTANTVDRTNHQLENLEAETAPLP

[4] = biological target: 5-hydroxytryptamine receptor 2B (Homo sapiens) (UniProt P41595); assay: Inhibition of 5-HT2B receptor (unknown origin) at 10 uM relative to control
Sequence of 5-hydroxytryptamine receptor 2B (Homo sapiens) (P41595 whole entry): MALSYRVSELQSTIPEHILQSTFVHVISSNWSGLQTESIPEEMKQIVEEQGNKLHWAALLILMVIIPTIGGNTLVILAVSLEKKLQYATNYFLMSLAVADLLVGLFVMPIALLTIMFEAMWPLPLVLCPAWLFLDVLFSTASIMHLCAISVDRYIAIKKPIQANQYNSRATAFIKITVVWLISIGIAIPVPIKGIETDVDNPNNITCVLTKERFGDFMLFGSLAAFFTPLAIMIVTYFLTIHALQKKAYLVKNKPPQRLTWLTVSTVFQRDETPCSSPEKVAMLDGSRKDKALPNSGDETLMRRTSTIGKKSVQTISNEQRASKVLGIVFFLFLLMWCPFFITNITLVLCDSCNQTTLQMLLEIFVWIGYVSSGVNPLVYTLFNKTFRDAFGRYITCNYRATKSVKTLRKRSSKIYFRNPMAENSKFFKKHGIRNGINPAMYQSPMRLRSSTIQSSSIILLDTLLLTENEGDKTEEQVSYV

[5] = biological target: T1, Alpha-2A adrenergic receptor (Homo sapiens) (UniProt P08913); assay: Inhibition of adrenergic alpha-2A receptor (unknown origin) at 10 uM relative to control
T1 sequence (whole entry): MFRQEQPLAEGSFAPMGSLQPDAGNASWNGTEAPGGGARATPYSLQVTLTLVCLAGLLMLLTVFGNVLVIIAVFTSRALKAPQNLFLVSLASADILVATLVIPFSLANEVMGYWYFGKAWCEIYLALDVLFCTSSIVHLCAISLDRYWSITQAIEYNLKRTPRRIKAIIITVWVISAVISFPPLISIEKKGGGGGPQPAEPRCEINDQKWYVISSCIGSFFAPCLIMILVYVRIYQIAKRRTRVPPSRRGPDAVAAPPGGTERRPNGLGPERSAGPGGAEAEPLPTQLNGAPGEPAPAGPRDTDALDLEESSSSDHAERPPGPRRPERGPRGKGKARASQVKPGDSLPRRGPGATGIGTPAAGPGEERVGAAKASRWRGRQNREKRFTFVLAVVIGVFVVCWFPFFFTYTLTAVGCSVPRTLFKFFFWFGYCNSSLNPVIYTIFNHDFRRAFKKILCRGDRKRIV

[6] = biological target: T2, Muscarinic acetylcholine receptor M1 (Homo sapiens) (UniProt P11229); assay: Inhibition of muscarinergic M1 receptor (unknown origin) at 10 uM relative to control
T2 sequence (whole entry): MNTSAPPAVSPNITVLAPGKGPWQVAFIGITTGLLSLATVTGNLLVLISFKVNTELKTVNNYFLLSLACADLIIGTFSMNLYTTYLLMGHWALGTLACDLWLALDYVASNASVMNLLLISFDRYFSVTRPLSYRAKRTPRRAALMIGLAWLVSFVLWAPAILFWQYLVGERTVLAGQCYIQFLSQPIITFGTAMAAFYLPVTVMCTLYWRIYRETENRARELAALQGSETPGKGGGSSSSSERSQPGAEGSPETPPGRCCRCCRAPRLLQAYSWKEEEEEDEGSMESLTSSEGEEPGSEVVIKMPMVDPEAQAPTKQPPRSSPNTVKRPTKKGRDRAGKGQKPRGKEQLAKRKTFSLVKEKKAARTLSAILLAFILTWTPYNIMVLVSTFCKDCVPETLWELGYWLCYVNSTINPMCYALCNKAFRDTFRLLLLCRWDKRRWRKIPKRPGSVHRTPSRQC

Rattus norvegicus = species on record: Rattus norvegicus; assay: Inhibition of BZP receptor in rat brain at 10 uM relative to control; assay type: tissue-based
[7] = biological target: T3, Muscarinic acetylcholine receptor M5 (Homo sapiens) (UniProt P08912); assay: Inhibition of muscarinergic M5 receptor (unknown origin) at 10 uM relative to control
T3 sequence (whole entry): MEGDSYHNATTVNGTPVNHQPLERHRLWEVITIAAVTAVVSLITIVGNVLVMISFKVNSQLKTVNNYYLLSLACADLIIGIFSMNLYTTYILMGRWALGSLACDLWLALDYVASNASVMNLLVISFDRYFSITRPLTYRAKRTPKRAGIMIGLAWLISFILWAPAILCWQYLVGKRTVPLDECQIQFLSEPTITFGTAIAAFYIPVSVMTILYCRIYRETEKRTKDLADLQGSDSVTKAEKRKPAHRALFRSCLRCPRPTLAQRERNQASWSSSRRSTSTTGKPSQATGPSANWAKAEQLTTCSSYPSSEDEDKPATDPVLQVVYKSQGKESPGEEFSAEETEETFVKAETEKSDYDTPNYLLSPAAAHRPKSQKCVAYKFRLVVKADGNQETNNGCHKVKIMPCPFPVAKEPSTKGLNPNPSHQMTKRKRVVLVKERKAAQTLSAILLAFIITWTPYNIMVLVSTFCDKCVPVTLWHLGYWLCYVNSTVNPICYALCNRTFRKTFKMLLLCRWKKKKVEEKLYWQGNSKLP

[8] = biological target: 5-hydroxytryptamine receptor 2A (Homo sapiens) (UniProt P28223); assay: Inhibition of 5-HT2A receptor (unknown origin) at 10 uM relative to control
Sequence of 5-hydroxytryptamine receptor 2A (Homo sapiens) (P28223 whole entry): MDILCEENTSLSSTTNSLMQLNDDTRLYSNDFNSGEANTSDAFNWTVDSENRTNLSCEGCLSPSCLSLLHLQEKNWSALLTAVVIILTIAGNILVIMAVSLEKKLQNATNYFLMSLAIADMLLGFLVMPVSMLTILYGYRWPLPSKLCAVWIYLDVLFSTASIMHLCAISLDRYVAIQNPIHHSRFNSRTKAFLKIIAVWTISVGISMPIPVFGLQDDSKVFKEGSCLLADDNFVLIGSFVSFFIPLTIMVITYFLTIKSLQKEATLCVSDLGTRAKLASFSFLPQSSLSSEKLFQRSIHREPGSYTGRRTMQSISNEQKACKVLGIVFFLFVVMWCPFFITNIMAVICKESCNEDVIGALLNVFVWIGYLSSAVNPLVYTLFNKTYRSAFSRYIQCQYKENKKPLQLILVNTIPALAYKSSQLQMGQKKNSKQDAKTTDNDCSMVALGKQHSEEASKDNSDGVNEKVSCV

[9] = biological target: T4, Muscarinic acetylcholine receptor M4 (Homo sapiens) (UniProt P08173); assay: Inhibition of muscarinergic M4 receptor (unknown origin) at 10 uM relative to control
T4 sequence (whole entry): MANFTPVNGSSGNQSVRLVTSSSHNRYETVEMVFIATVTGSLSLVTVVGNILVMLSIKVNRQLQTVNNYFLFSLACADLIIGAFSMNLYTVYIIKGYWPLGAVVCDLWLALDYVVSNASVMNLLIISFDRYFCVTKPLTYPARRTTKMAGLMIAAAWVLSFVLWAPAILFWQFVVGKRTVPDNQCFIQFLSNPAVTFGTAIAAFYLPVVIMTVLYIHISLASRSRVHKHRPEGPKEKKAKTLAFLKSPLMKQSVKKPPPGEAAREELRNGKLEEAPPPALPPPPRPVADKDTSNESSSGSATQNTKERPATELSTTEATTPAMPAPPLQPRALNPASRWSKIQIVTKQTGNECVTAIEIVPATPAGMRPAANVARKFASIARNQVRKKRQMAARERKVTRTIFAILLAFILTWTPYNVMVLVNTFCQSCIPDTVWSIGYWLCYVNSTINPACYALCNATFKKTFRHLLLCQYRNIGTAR

[10] = biological target: Beta-2 adrenergic receptor (Homo sapiens) (UniProt P07550); assay: Inhibition of adrenergic beta-2 receptor (unknown origin) at 10 uM relative to control
Sequence of Beta-2 adrenergic receptor (Homo sapiens) (P07550 whole entry, looked up): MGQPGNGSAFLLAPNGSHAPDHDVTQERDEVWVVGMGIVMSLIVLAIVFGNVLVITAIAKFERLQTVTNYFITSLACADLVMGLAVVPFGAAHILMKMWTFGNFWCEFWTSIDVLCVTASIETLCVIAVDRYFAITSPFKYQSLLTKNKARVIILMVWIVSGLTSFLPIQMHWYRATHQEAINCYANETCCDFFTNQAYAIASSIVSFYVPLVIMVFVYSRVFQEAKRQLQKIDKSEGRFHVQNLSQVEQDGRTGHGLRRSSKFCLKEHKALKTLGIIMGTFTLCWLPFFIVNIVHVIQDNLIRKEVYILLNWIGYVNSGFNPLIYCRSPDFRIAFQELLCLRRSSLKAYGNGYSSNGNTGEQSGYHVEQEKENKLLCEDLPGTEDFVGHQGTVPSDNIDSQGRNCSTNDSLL

[11] = Toxicity in ip dosed albino Sprague-Dawley rat assessed as behavioral changes measured at 0.25 to 4 hrs; assay type: organism-based; settings: in vivo
Method in brief: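 Male albino Sprague-Dawley rats given compound intraperitoneally or orally (NINDS ASP); neurological impairment judged from behavioral toxicity effects. Preset screening doses (e.g., 30 mg/kg); for adequately active compounds, TD50 (mg/kg, 95% confidence intervals) derived from dose–effect data at time of peak effect.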

Sequence of Histamine H1 receptor (Homo sapiens) (P35367 whole entry): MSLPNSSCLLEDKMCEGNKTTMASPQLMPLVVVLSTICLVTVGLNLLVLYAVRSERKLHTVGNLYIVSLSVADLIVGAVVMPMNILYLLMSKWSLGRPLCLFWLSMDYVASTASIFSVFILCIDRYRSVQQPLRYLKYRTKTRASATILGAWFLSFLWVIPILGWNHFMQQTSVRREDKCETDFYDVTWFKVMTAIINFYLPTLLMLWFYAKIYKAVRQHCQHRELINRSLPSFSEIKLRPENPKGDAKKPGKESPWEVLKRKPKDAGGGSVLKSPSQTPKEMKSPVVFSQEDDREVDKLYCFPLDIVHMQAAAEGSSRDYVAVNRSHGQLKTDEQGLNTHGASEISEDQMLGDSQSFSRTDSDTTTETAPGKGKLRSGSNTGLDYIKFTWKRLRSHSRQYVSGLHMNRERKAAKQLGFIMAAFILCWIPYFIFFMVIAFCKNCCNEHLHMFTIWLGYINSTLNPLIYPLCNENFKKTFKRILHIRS

| Compound | inhibition [1] [%] | inhibition [2] [%] | inhibition [3] [%] | inhibition [4] [%] | inhibition [5] [%] | inhibition [6] [%] | inhibition (Rattus norvegicus) [%] | inhibition [7] [%] | inhibition [8] [%] | inhibition [9] [%] | inhibition [10] [%] | TD50 [11] [mg/kg] |
| --- | --- | --- | --- | --- | --- | --- | --- | --- | --- | --- | --- | --- |
| Cl.NCc1ccc(OCc2cccc(Cl)c2)cc1 | 1.4 | -1.6 | -2.2 | 39.8 | 74 | 17.6 | -4.4 | 17.7 | 88.2 | 0.2 | -5.7 | > 30 |
| Cl.NCc1ccc(OCc2ccc(OC(F)(F)F)cc2)cc1 | 14.7 | 3.5 | -5.6 | 34.4 | 48.2 | 26.6 | 0.3 | 1.7 | 94.7 | -4.7 | 9.1 | > 50 |
| Cl.NCc1ccc(OCc2cccc(OC(F)(F)F)c2)cc1 | 12.1 | 0.4 | 2.8 | 51.4 | 47 |  | 19.8 | 0.8 | 88 | 4.3 | -8.1 | > 30 |
| Cl.NCc1ccc(OCc2ccc(Cl)cc2)cc1 | 0.3 | 6.4 | -2.3 | 40.6 | 65.9 | 18.8 | 6.5 | 13.6 | 92.6 | 3.5 | 17.1 | > 30 |

Continued, in another order:

| inhibition [1] [%] | inhibition [2] [%] | inhibition [3] [%] | inhibition [4] [%] | inhibition [5] [%] | inhibition [6] [%] | inhibition (Rattus norvegicus) [%] | inhibition [7] [%] | inhibition [8] [%] | inhibition [9] [%] | inhibition [10] [%] | Compound | TD50 [11] [mg/kg] |
| --- | --- | --- | --- | --- | --- | --- | --- | --- | --- | --- | --- | --- |
| 15.6 | 3.9 | -4.8 | 49 | 59.2 | 67.3 | 5.9 | 0.4 | 73.8 | 1.6 | 5 | Cl.NCc1ccc(OCc2ccccc2OC(F)(F)F)cc1 |  |
| -5.8 | 1 | -5.5 | 46.5 | 55.4 | 18.6 | 8.9 | 6.4 | 77.1 | 10.4 | 2.2 | Cl.NCc1ccc(OCc2ccc(F)cc2)cc1 | > 30 |
| 7.6 | 1.9 | -5.8 | 55.7 | 47.3 | 28.9 | 12.7 | -2.7 | 76.8 |  | 11.8 | Cl.NCc1ccc(OCc2ccccc2)cc1 | > 50 |
| 6.7 | 2.3 |  | 82.4 | 39 | 42 | -1.5 | -8.5 | 75.7 | -9 | 17.4 | Cl.NCc1ccc(OCc2ccccc2F)cc1 | > 50 |
| 5.2 | -0.5 | -8.6 | 87.3 | 57.2 | 37.5 | 25.8 |  | 88.6 |  | 9.2 | Cl.NCc1ccc(OCc2cccc(F)c2)cc1 | > 30 |
